Our source for the IC50 values is ChEMBL document CHEMBL4177662, “Phosphamide-containing diphenylpyrimidine analogues (PA-DPPYs) as potent focal adhesion kinase (FAK) inhibitors with enhanced activity against pancreatic cancer cell lines” (Bioorg Med Chem, 2017).

For one experiment, the system named is PANC-1. The experiment in a line: Antiproliferative activity against human PANC1 cells after 72 hrs by MTT assay. It counts as functional, cell-based. To be noted: PANC-1, 72 h. The method in brief:
(§1)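 Cells grown in DMEM with 10% FBS and 1% penicillin-streptomycin at 37 °C, 5% CO2. Seeded at 4,000 to 5,000 cells/well, cultured one day, then exposed to compounds for 72 h at 1.25 to 40 μmol/L, five replicates per concentration. MTT absorbance read at 570 nm. IC50 from five-point dose-response curves; mean of at least three separate experiments.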
A general note: Formazan colour is commonly taken as a measure of viable cells.

A short description of experiment [1]: Antiproliferative activity against human HPDE6c7 cells after 72 hrs by MTT assay. It counts as cell-based. As to conditions: HPDE6c7, 72 h. The method in brief:
as §1

In the next experiment the test system is BXPC-3. Description: Antiproliferative activity against human BxPC3 cells after 72 hrs by MTT assay. It counts as functional, cell-based. To be noted: BXPC-3, 72 h. The method in brief: as §1
Another experiment has as its system ASPC1. Description: Antiproliferative activity against human Aspc-1 cells after 72 hrs by MTT assay. Format: functional, cell-based. As to conditions: ASPC1, 72 h. The method in brief:
as §1

For a further experiment, the target named is Focal adhesion kinase 1 (Homo sapiens, UniProt Q05397). The experiment in a line: Inhibition of recombinant human N-terminal His-tagged FAK cytoplasmic domain (393 to 698 residues) expressed in baculovirus infected sf9 cells assessed as reduction in autophosphorylation after 60 mins by ADP-Glo kinase assay. The method in brief: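 ADP-Glo luminescence assay. The kinase reaction ran in 1× kinase buffer with compound at 1 to 200 nM, for 60 min at room temperature. ADP-Glo reagent was then added to stop the reaction and deplete leftover ATP (40 min, room temperature). Detection reagent converted ADP to ATP for luciferase read-out (30 min). IC50 from curve fitting, mean ± SE of three independent experiments.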
Sequence of Focal adhesion kinase 1 (Q05397 whole entry, the tested form may be a part): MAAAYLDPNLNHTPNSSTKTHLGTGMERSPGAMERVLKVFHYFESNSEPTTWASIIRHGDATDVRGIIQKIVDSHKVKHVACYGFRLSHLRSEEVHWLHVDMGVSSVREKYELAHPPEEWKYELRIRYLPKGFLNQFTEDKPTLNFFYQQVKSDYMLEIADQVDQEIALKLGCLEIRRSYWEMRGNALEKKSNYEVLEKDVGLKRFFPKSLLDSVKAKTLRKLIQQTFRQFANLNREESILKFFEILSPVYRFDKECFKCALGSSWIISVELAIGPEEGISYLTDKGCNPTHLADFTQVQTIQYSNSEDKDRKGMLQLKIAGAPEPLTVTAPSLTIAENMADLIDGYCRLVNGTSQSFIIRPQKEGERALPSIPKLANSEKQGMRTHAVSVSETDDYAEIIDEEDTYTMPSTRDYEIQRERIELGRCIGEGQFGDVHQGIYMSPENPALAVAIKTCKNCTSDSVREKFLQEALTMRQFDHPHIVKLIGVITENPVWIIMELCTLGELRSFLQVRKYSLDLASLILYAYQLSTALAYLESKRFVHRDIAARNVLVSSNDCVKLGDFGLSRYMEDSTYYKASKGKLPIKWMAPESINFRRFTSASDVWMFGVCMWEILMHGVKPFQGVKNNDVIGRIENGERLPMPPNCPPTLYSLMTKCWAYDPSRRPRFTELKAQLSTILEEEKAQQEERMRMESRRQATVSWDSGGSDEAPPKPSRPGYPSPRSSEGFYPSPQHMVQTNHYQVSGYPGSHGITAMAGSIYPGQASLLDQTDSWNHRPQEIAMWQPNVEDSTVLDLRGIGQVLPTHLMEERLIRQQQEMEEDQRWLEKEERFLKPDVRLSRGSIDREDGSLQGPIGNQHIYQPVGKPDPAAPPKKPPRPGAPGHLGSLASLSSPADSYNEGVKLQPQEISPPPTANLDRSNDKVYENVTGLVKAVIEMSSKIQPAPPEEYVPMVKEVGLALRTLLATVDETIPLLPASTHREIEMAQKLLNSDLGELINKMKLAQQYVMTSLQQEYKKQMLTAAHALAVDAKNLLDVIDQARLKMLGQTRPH

As usually defined, the IC50 is the midpoint of a concentration-inhibition curve.

For `CNC(=O)c1ccccc1Nc1nc(Nc2ccc(N3CCOCC3)cc2OC)ncc1Cl`, the IC50 with PANC-1 is above 20 µM; in experiment [1] it was 11.4 µM.
Take `CCOP(=O)(Cc1ccc(Nc2ncc([N+](=O)[O-])c(Nc3ccccc3C(=O)NC)n2)cc1)N1CCOCC1` (configuration not stated): the IC50 with PANC-1 was above 40 µM; in experiment [1] it was 8.11 µM; in the experiment with BXPC-3, 1.02 µM; with ASPC1 it was 6.42 µM; on Focal adhesion kinase 1, 0.00569 µM.
With `CCOP(=O)(CCCOc1ccc(Nc2ncc(Cl)c(Nc3ccccc3C(=O)NC)n2)cc1)OCC`, the IC50 came out at 10.9 µM in the experiment with PANC-1; 4.43 µM in experiment [1]; 1.04 µM with BXPC-3; 4.93 µM in the experiment with ASPC1; 0.0107 µM at Focal adhesion kinase 1.
For `CCOP(=O)(CCCOc1ccc(Nc2ncc([N+](=O)[O-])c(Nc3ccccc3C(=O)NC)n2)cc1)OCC` the same measures were 25.4 µM, 1.96 µM, 2.04 µM, 18.3 µM and 0.00618 µM.
Taken in the same sequence, the figures for `CCOP(=O)(Cc1ccc(Nc2ncc([N+](=O)[O-])c(Nc3ccccc3C(=O)NC)n2)cc1)OCC` were 19.2 µM, 4.6 µM, 0.82 µM, 15.2 µM and 0.00501 µM.
As for `CCOP(=O)(Cc1ccc(Nc2ncc(Cl)c(Nc3ccccc3C(=O)NC)n2)cc1)OCC`, the IC50 with PANC-1 was 14.8 µM; in experiment [1], 5.44 µM; in the experiment with BXPC-3, 0.02 µM; in the experiment with ASPC1 it was 3.31 µM; at Focal adhesion kinase 1, 0.00425 µM.
